{"source": "ChEMBL document CHEMBL1157401", "about": "“Anticancer activity of isoobtusilactone A from Cinnamomum kotoense: involvement of apoptosis, cell-cycle dysregulation, mitochondria regulation, and reactive oxygen species” (J Nat Prod, 2008)", "key": {"[1]": {"system": "A549", "assay": "Cell cycle arrest in human A549 cells assessed as accumulation at subG1 phase at 100 uM after 48 hrs", "type": "functional", "how_it_was_run": "(§1)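 Flow cytometry of cell cycle: A549 (5 × 10^5 per 60 mm dish) treated next day with 50 or 100 µM for 24, 48 or 72 h. Adherent and floating cells pooled, fixed in PBS-MeOH 1:2 at 4 °C for at least 18 h, then stained 30 min in the dark with PI 50 µg/mL plus RNase A 50 µg/mL. Sub-G1 taken as the subdiploid fraction; at least three runs.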"}, "[2]": {"system": "A549", "assay": "Cell cycle arrest in human A549 cells assessed as accumulation at G1 phase at 100 uM after 72 hrs", "type": "functional", "how_it_was_run": "as §1"}, "[3]": {"system": "A549", "assay": "Cell cycle arrest in human A549 cells assessed as accumulation at S phase at 100 uM after 72 hrs", "type": "functional", "how_it_was_run": "as §1"}, "[4]": {"system": "A549", "assay": "Cell cycle arrest in human A549 cells assessed as accumulation at G2/M phase at 100 uM after 72 hrs", "type": "functional", "how_it_was_run": "as §1"}, "[5]": {"system": "A549", "assay": "Cell cycle arrest in human A549 cells assessed as accumulation at subG1 phase at 100 uM after 72 hrs", "type": "functional", "how_it_was_run": "as §1"}, "[6]": {"system": "A549", "assay": "Induction of apoptosis in human A549 cells assessed as DNA fragmentation after 12 hrs", "type": "functional, cell-based", "how_it_was_run": "(§2)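 Apoptosis by cytoplasmic mono- and oligonucleosomes (nucleosome ELISA): A549 cells given 1, 10 or 100 µM for 6, 12, 18 or 24 h and lysed, then lysate assayed photometrically. Expressed relative to control; three experiments, mean ± SE, ANOVA with Dunnett's test.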"}, "[7]": {"system": "A549", "assay": "Induction of apoptosis in human A549 cells assessed as DNA fragmentation after 24 hrs", "type": "functional, cell-based", "how_it_was_run": "as §2"}, "[8]": {"system": "A549", "assay": "Induction of apoptosis in human A549 cells assessed as apoptotic nucleosome at 1 uM after 6 hrs", "type": "functional", "how_it_was_run": "as §2"}, "[9]": {"system": "A549", "assay": "Induction of apoptosis in human A549 cells assessed as apoptotic nucleosome at 1 uM after 24 hrs", "type": "functional", "how_it_was_run": "as §2"}, "[10]": {"system": "A549", "assay": "Induction of apoptosis in human A549 cells assessed as apoptotic nucleosome at 100 uM after 6 hrs", "type": "functional", "how_it_was_run": "as §2"}, "[11]": {"system": "A549", "assay": "Induction of apoptosis in human A549 cells assessed as apoptotic nucleosome at 100 uM after 24 hrs", "type": "functional", "how_it_was_run": "as §2"}, "[12]": {"system": "A549", "assay": "Induction of p53 level in human A549 cells at 100 uM after 12 hrs by ELISA", "type": "functional, cell-based", "how_it_was_run": "(§3)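 p53, p21/WAF1 and p27kip1 in A549 lysates by sandwich ELISA after 1, 10 or 100 µM for 6-24 h. Lysate incubated 2 h for p53 and p27kip1, 1 h for p21, at room temperature. HRP-streptavidin and TMB used, absorbance read at 450 nm, values from standard curves. Three experiments, mean ± SE.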"}, "[13]": {"system": "A549", "assay": "Induction of p21/WAF1 protein level in human A549 cells at 100 uM after 18 hrs by ELISA", "type": "functional, cell-based", "how_it_was_run": "as §3"}, "[14]": {"system": "A549", "assay": "Increase in Bax level in human A549 cells after 6 hrs by ELISA", "type": "functional, cell-based", "how_it_was_run": "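Bax and Bcl-2 in A549 lysates by sandwich ELISA after 1, 10 or 100 µM for 6-24 h. Lysate incubated 1 h at room temperature, HRP-streptavidin and TMB used, absorbance read at 450 nm. Levels interpolated from protein standard curves and compared with vehicle; three experiments, mean ± SE, ANOVA with Dunnett's test.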"}, "[15]": {"system": "A549", "assay": "Decrease in mitochondrial potential in human A549 cells assessed as decrease in fluorescent intensity of rhodamine 123 staining", "type": "functional, cell-based", "how_it_was_run": "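Mitochondrial membrane potential: A549 cells with or without 100 µM for 6, 12, 18 or 24 h, then moved to serum-free medium containing 10 µM rhodamine 123 for 15 min at 37 °C. Cells collected and fluorescence read within 15 min, ex 490 / em 515 nm.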"}, "[16]": {"system": "A549", "assay": "Induction of cytochrome C release in human A549 cells by ELISA", "type": "functional, cell-based", "details": "TDE = time-dependent effect", "how_it_was_run": "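Cytochrome c release: A549 cells given 100 µM or DMSO vehicle for 6, 12, 18 or 24 h at 37 °C. Cytosolic fraction taken by digitonin permeabilization and mitochondrial fraction by detergent lysis, each measured by cytochrome c ELISA. Three experiments, mean ± SE.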"}, "[17]": {"system": "A549", "assay": "Induction of apoptosis in human A549 cells assessed as caspase 9 activation at 100 uM", "type": "functional, cell-based", "how_it_was_run": "(§4)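 Caspase-9 and caspase-3 activity: A549 cells given 100 µM for 6-24 h and lysed on ice 1 h. 80 µg lysate incubated with substrate at pH 7.2, 37 °C, 1 h in the dark. Caspase-9 read colorimetrically at 405 nm and caspase-3 with AFC substrate, ex 400 / em 520 nm. Reported as percent change versus the 0 h group.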"}, "[18]": {"system": "A549", "assay": "Induction of apoptosis in human A549 cells assessed as caspase 3 activation at 100 uM", "type": "functional, cell-based", "how_it_was_run": "as §4"}, "[19]": {"system": "A549", "assay": "Antioxidant activity in human A549 cells assessed as increase in dichlorofluorescein florescence intensity after 30 mins relative to untreated cells", "type": "functional, cell-based", "how_it_was_run": "(§5)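 Intracellular ROS (H2O2/peroxide) by DCF fluorescence: A549 cells at 80% confluence exposed to 100 µM for 30 min, then 10 µM DCFH-DA 30 min in the dark, trypsinized and resuspended in PBS. Read by flow cytometry, ex 488 / em 525-550 nm. For scavenger tests, NAC (10 mM) or other agents given 30 min before compound.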"}, "[20]": {"system": "A549", "assay": "Antioxidant activity in human A549 cells assessed as N-acetyl-l-cysteine-induced production of H2O2", "type": "functional, cell-based", "how_it_was_run": "as §5"}, "[21]": {"system": "A549", "assay": "Reversal of antiproliferative activity against human A549 cells in presence of N-acetyl-l-cysteine", "type": "functional, cell-based", "how_it_was_run": "(§6)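 ROS-dependence of growth inhibition: A549 cells pretreated with NAC (10 mM) or L-NAME (100 µM) for 2 h, then 100 µM compound for 24 h. Proliferation read by MTT assay at OD 570 nm.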"}, "[22]": {"system": "A549", "assay": "Reversal of antiproliferative activity against human A549 cells in presence of nitro-L-arginine methyl ester", "type": "functional, cell-based", "how_it_was_run": "as §6"}, "[23]": {"system": "A549", "assay": "Inhibition of migration in human A549 cells", "type": "functional, cell-based", "how_it_was_run": "(§7)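 Transwell migration with 8 µm inserts, or Matrigel-coated inserts for invasion: 5 × 10^4 A549 cells in serum-free medium placed in the upper chamber over medium with 10% FBS, 24 h at 37 °C, 5% CO2. Migrated cells stained, dye extracted and read at 560 nm. Reported as percent of control; compound tested at 1 and 10 µM, with NAC pretreatment in reversal tests.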"}, "[24]": {"system": "A549", "assay": "Inhibition of invasion in human A549 cells", "type": "functional, cell-based", "how_it_was_run": "as §7"}, "[25]": {"system": "A549", "assay": "Reversal of inhibition of migration in human A549 cells at 10 uM in presence of N-acetyl-l-cysteine", "type": "functional, cell-based", "how_it_was_run": "as §7"}, "[26]": {"system": "A549", "assay": "Reversal of inhibition of invasion in human A549 cells at 10 uM in presence of N-acetyl-l-cysteine", "type": "functional, cell-based", "how_it_was_run": "as §7"}, "[27]": {"system": "A549", "assay": "Induction of p27kip1 level in human A549 cells at 100 uM after 18 hrs by ELISA", "type": "functional, cell-based", "how_it_was_run": "as §3"}}, "note": "Active and inactive are the calls of the source. The rule behind the calls is not given here.", "data": [{"molecule": "C=C1OC(=O)/C(=C/CCCCCCCCCCCCC)[C@@H]1O", "note": "[ISOOBTUSILACTONE A]", "values": [{"measurement": "Activity", "setting": "[1]", "value": 47.64, "unit": "%"}, {"measurement": "Activity", "setting": "[2]", "value": 41.73, "unit": "%"}, {"measurement": "Activity", "setting": "[3]", "value": 16.24, "unit": "%"}, {"measurement": "Activity", "setting": "[4]", "value": 42.03, "unit": "%"}, {"measurement": "Activity", "setting": "[5]", "value": 60.25, "unit": "%"}, {"measurement": "Activity", "setting": "[6]", "value": "Active"}, {"measurement": "Activity", "setting": "[7]", "value": "Active"}, {"measurement": "Activity", "setting": "[8]", "value": 3.5}, {"measurement": "Activity", "setting": "[9]", "value": 16}, {"measurement": "Activity", "setting": "[10]", "value": 4.5}, {"measurement": "Activity", "setting": "[11]", "value": 25}, {"measurement": "Activity", "setting": "[12]", "value": "Active"}, {"measurement": "Activity", "setting": "[13]", "value": "Active"}, {"measurement": "Activity", "setting": "[14]", "value": "Active"}, {"measurement": "Activity", "setting": "[15]", "value": "Active"}, {"measurement": "Activity", "setting": "[16]", "value": "tde"}, {"measurement": "Activity", "setting": "[17]", "value": "Active"}, {"measurement": "Activity", "setting": "[18]", "value": "Active"}, {"measurement": "Activity", "setting": "[19]", "value": "Active"}, {"measurement": "Activity", "setting": "[20]", "value": "Active"}, {"measurement": "Activity", "setting": "[21]", "value": "inactive"}, {"measurement": "Activity", "setting": "[22]", "value": "Active"}, {"measurement": "Activity", "setting": "[23]", "value": "Active"}, {"measurement": "Activity", "setting": "[24]", "value": "Active"}, {"measurement": "Activity", "setting": "[25]", "value": "Active"}, {"measurement": "Activity", "setting": "[26]", "value": "Active"}, {"measurement": "Activity", "setting": "[27]", "value": "Active"}]}]}
